Assay outcomes deposited in PubChem by several laboratories.
H69AR growth 86K = blocks growth of human H69AR lung tumor cells | hit rate 6% among 85,000 | viability, % at 10 µM | H69AR lung tumor viability, ATP luminescence, 72 h; stronger effect = lower value;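 active = viability at or below 40%; inactive = viability above 40%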;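 note: multidrug resistant small cell line overexpressing MRP-1 efflux transporter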
Lung fibro prol = blocks proliferation of human lung fibroblasts. LL 47 human lung fibroblast viability, ATP luminescence; stronger effect = lower value. AID 719. viability, % at 10 µM. hit rate 1.1% among 85,000;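 active = viability at or below 50% in the single dose screen; inactive = viability above 50%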;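 note: compound exposure lasted 72 h before the ATP readout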
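Assay system: human lung fibroblast line LL 47, low passage. Input: 1,150 fibroblasts seeded per well. Times: overnight cell rest, 72 h compound treatment at 37 °C. Evaluation: % viability of median cell-only signal. Technique: luminescent ATP detection, CellTiter-Glo. Control set: cell-only wells, no compound.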
Jurkat viability = reduces viability or proliferation of Jurkat cells; inhibition, % at 4 µM; AID 463; hit rate 1.2% among 56,000; Jurkat E6.1 viability, ATP luminescence, 48 h;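 active = inhibition above the mean inhibition of all tested compounds plus 3 SD, cut at about 28% in these data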
HUVEC prolif 384 = blocks proliferation of human endothelial cells; hit rate 1.1% among 86,000; HUVEC proliferation, CellTiter-Glo luminescence, 72 h; stronger effect = lower value; viability, % at 10 µM (by protocol);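 active = viability at or below 30%; inactive = viability above 30%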
Numbers stand for hits; 0 = inactive; - = not tested or not shown. The list is not random: actives were taken first. Their share in the collection is about 6.4%.

SMILES	H69AR growth 86K	Lung fibro prol	Jurkat viability	HUVEC prolif 384
Cc1ccc(NC(=O)COc2ccc(/C(N)=N/O)cc2)cc1C	0	0	-	0
CC(=O)CC(=O)Nc1ccccc1NC(C)=O	0	0	0	0
CCCCNC(=O)COC(=O)c1ccc(Cl)c(S(N)(=O)=O)c1	0	0	-	0
COc1ccc(-c2cc(C(F)F)n3ncc(C(=O)N4CCN5CCCC5C4)c3n2)cc1 (configuration not stated)	37.9	0	-	0
Cn1c(Cl)cnc1C1CC(=O)c2cc(Cl)ccc2O1 (configuration not stated)	0.2	16	-	0
COc1cc(NC(=O)c2ccc3c(c2)OCO3)c2ncccc2c1	0	0	0	0
COc1cc(OC)cc(C(=O)NC2CCN(CC(=O)Nc3cccc4ccccc34)CC2)c1	39	0	-	0
O=C(Cn1nc(-c2ccccc2)c2ccccc2c1=O)Nc1ccc2c(c1)nc1n2CCOC1	29	0	0	0
c1ccc(-c2nc(Sc3ncnc4c3cnn4-c3ccccc3)n[nH]2)cc1	27.1	0	0	0
Cc1ccccc1NC(=O)CSc1nc(N)c(C#N)c(-c2cccs2)c1C#N	27	0	0	0
Oc1c(CN2CCN(c3ccccn3)CC2)cc(Cl)c2cccnc12	0.1	34.2	44.6	0
COC(=O)c1cccc(C(=O)Nc2ccc(C)cc2)n1	0	0	0	0
O=C(Nc1c2c(nn1-c1ccc(F)cc1)CS(=O)(=O)C2)C12CC3CC(CC(C3)C1)C2	0	0	-	0
COc1cccc(C2CC(c3ccccc3OC)n3ncnc3N2)c1 (configuration not stated)	31.3	0	0	0
Cc1[nH]nc2c1/C(=N/O)CC(c1ccccc1)C2 (configuration not stated)	0	0	-	0
Cn1c(-c2ccc3ccccc3n2)nc2cnccc21	0	0	0	28.8
Cc1ccc2nc(-c3cccc(NC(=O)c4ccco4)c3)[nH]c2c1	21.2	-	0	0
COc1ccc(CNC(=O)CSc2nnc(C)s2)cc1	0	0	0	0
CC(C)(C)C(=O)/C=c1\[nH]c(=O)/c(=C\c2ccc(F)cc2)s1	17.7	0	-	0
CC1CCc2c(sc3nc(SCC(=O)NCc4ccco4)nc(N)c23)C1 (configuration not stated)	35.2	0	0	0
CCN(CC)S(=O)(=O)c1cc(Br)ccc1OC	0	0	-	0
c1ccc(-c2nc(N3CCNCC3)nc3ccccc23)cc1	4.4	0	-	0
O=[N+]([O-])c1ccc(NNC(=S)Nc2ccc(F)cc2)cc1	14	0	-	0
C=CCn1c(SCc2c(C)noc2C)nc2cc(C(=O)O)ccc2c1=O	0	0	69	0
COc1ccc(N2CCN(c3ncnc4c3nnn4Cc3ccccc3Cl)CC2)cc1	0	0	-	0
SMILES	H69AR growth 86K	Lung fibro prol	Jurkat viability	HUVEC prolif 384
CN(C)S(=O)(=O)c1cccc(NC(=O)COC(=O)CCc2nc3ccccc3s2)c1	0	0	-	0
COc1cccc(OC)c1-c1nnc(-c2cn(C)c3ccccc23)o1	0	0	0	0
Cc1nn(-c2ccccc2)c2sc(C(=O)n3cccn3)cc12	38.2	0	0	0
Cc1nn(-c2ccccc2)c2sc(C(=O)NC3CCCCC3)cc12	0	0	0	0
Cc1ccc(C(=O)C(C(=O)/C=C/c2ccccc2)=C2SCCCS2)cc1	2.3	32	-	23
Cc1cc(C)n(-c2nc3c(c(=O)n(C)c(=O)n3C)n2CC(O)COc2ccccc2C)n1 (configuration not stated)	0	0	-	0
CCCCOc1ccc(C2(C)CC(=O)NC2=O)cc1 (configuration not stated)	0	0	0	0
C=C(C)COc1ccc(-c2[nH]ncc2Oc2cccc(OC)c2)c(O)c1	1.3	0	0	5.2
O=C(NCc1ccco1)c1cccn2c(=O)c3cc4ccccc4cc3nc12	21	0	-	0
CCn1c(SCC(=O)Nc2ccc3c(c2)OCO3)nnc1-c1ccccc1O	0	0	0	0
Cc1ccc(C(=O)c2coc3ccc(O)c(CN4CCN(C)CC4)c23)cc1	0	0	0	0
Cc1ccc(C2=NC(C)(C)N=C2SCC(=O)Nc2ccc(Cl)cc2)cc1	0	0	-	0
O=C(Nc1ccc(-c2nc3cc(Cl)ccc3o2)cc1)C1CCCO1 (configuration not stated)	33	0	-	0
O=C(Nc1ccc(Cl)c(Cl)c1)C1CC(=O)N(c2ccc(Br)cc2)C1 (configuration not stated)	9.0	0	-	0
CCC(=O)Nc1ccc(S(=O)(=O)Nc2cccc(C)c2)cc1OC	0	0	0	0
CC(=O)NCCc1ccc(S(=O)(=O)Nc2cccnc2)cc1	0	0	0	0
O=C1C2C3C=CC(C3)C2C(=O)N1c1n[nH]c(CCc2ccccc2)n1 (configuration not stated)	0	0	0	0
COc1ccc(F)cc1S(=O)(=O)N1CC(C)CC(C)C1 (configuration not stated)	0	0	-	0
CCOC(=O)c1c(-c2ccccc2)oc2ccc(O)c(CN3CCCC3)c12	5.3	0	-	3.5
COc1ccc(Cl)cc1N1C(=O)C2CCCN2C1c1ccc(F)cc1 (configuration not stated)	0	0	0	0
CC(C)c1nc(N2CCOCC2)c(C#N)c2c1CCC2	0	0	-	0
CC(=O)CSc1nsc(SCC(C)=O)c1C#N	31	-	-	0
Cc1ccc(C(=O)c2cn[nH]c2-c2ccccc2O)cc1	0	0	-	0
COc1ccc(-c2nnc(SCC(=O)Nc3ncc(C)s3)n2-c2ccccc2)cc1OC	17	0	50	0
Cn1c(-c2ccccc2)cnc1SCC(=O)NCc1ccco1	0	0	0	0
SMILES	H69AR growth 86K	Lung fibro prol	Jurkat viability	HUVEC prolif 384
CC(Cc1cccs1)NC(=O)Nc1ccccc1 (configuration not stated)	0	0	0	0
Cc1ccccc1Nc1nc(Nc2ccccc2C)nc(SC2=NCCS2)n1	0	0	-	0
COC(=O)c1c(C)oc(C)c(C(=O)OC)c1=O	0	0	0	0
COC(=O)c1ccccc1NC(=O)C1CC(=O)N(c2ccc(C)c(C)c2)C1 (configuration not stated)	32.0	0	-	0
Cc1cccc(C(=O)Nc2sc3c(c2C#N)CCCCC3)c1	0	0	-	0
O=C(NCc1cccs1)C1CCN(c2ccc(S(=O)(=O)N3CCOCC3)cc2Cl)CC1	17.6	0	91.1	0
Cc1cccc(OCc2nc(-c3ccccn3)n[nH]2)c1	34	0	-	0
CCCCSc1nc(NCc2ccco2)c2c3c(sc2n1)COC(C)(C)C3	0	0	-	0
CCCOCCOC(=O)c1[nH]c2c(c1C)C(=O)CC(c1cc(OC)ccc1OC)C2 (configuration not stated)	18.8	0	0	0
CCOC(=O)C1=C(CSc2nc(CC)c(C)cc2C#N)OC(N)=C(C#N)C1c1ccccc1 (configuration not stated)	28.2	0	-	0
COC(=O)c1cc(Br)c(=O)n(Cc2ccc3c(c2)OCO3)c1	0	0	-	0
CCOc1ccc(S(=O)(=O)N2CCN(c3ccc(OC)cc3)CC2)c2cccnc12	35	0	0	0
O=S(=O)(c1ccc(N2CCC(c3ccc(Cl)cc3)=N2)cc1)N(CCO)CCO	12.6	0	-	0
